{"data": "Experimental data of several laboratories", "PCNA": "Proliferating cell nuclear antigen (PCNA, Homo sapiens, UniProt P12004)", "ADRB2": "Beta-2 adrenergic receptor (ADRB2, Homo sapiens, UniProt P07550)", "Ntsr1": "Neurotensin receptor type 1 (Ntsr1, Rattus norvegicus, UniProt P20789)", "F10 trypsin-like site": "Coagulation factor X, trypsin-like site (F10, Homo sapiens, UniProt P00742)", "MMP2": "72 kDa type IV collagenase (MMP2, Homo sapiens, UniProt P08253)", "note": "Compare with care: the assays were run in different laboratories."}
{"SMILES": "CC[C@H](C)[C@H](NC(=O)[C@H](CCCCN)NC(=O)[C@H](CO)NC(=O)[C@H](C)NC(=O)[C@H](CCCCN)NC(=O)[C@H](CCCCN)NC(=O)CNC(=O)[C@H](Cc1c[nH]cn1)NC(=O)[C@@H](N)CCC(N)=O)C(=O)N[C@H](C(=O)N[C@@H](CC(=O)O)C(=O)N[C@@H](Cc1c[nH]cn1)C(=O)N[C@@H](Cc1ccccc1)C(=O)N[C@@H](CCSC)C(=O)N[C@@H](CCCNC(=N)N)C(=O)N[C@@H](CC(C)C)C(=O)N1CCC[C@H]1C(=O)N[C@@H](CCCCN)C(=O)N[C@@H](C)C(=O)O)[C@@H](C)O", "target": "PCNA", "test": "binding, ITC", "setting": "pH 7.4", "endpoint": "Kd", "result": "2.45 µM"}
{"SMILES": "NCC(O)c1cc(O)c(O)cc1F (stereo not shown)", "target": "ADRB2", "test": "ligand displacement, radioligand", "setting": "cell membranes", "endpoint": "Ki", "result": "1160 µM"}
{"SMILES": "CC[C@H](C)[C@H](NC(=O)[C@H](C)NC(=O)[C@H](CO)NC(=O)[C@H](CC(=O)O)NC(=O)[C@H](CCCCN)NC(=O)[C@H](CCCCN)NC(=O)CNC(=O)[C@H](Cc1c[nH]cn1)NC(=O)[C@@H](N)CCC(N)=O)C(=O)N[C@H](C(=O)N[C@@H](CC(=O)O)C(=O)N[C@@H](Cc1c[nH]cn1)C(=O)N[C@@H](Cc1ccccc1)C(=O)N[C@@H](CCSC)C(=O)N[C@@H](CCCNC(=N)N)C(=O)N[C@@H](CC(C)C)C(=O)N1CCC[C@H]1C(=O)N[C@@H](CCCCN)C(=O)N[C@@H](C)C(=O)O)[C@@H](C)O", "target": "PCNA", "test": "binding, ITC", "setting": "pH 7.4", "endpoint": "Kd", "result": "24.9 µM"}
{"SMILES": "CCOC(=O)C(CC)(CCCSCCOCCOCCNc1ccc([N+](=O)[O-])c2nonc12)NC(=O)c1ccc(C2CC2)c(Cc2ccc(F)cc2)n1 (racemic)", "target": "Cannabinoid receptor 2 (CNR2, Homo sapiens, UniProt P34972)", "test": "cAMP, agonist", "endpoint": "EC50", "result": "0.0047 µM"}
{"SMILES": "C[C@H](N)Cn1ncc2ccc3c(c21)CCCO3", "target": "ADRB2", "test": "cell-free assay, radioligand", "endpoint": "Ki", "result": "0.48 µM"}
{"SMILES": "CC(=O)N[C@@H](C)C(=O)N1CCC[C@H]1C(=O)N[C@@H](CC(C)C)C(=O)N[C@H](C(=O)N[C@@H](CCCNC(=N)N)C(=O)NCC(=O)N[C@@H](CO)C(=O)N[C@@H](CS)C(=O)N[C@@H](CCCNC(=N)N)C(=O)N[C@@H](CCCCN)C(=O)N[C@@H](CCCNC(=N)N)C(=O)N[C@@H](CC(N)=O)C(=O)N[C@@H](CCCNC(=N)N)C(=O)N[C@@H](CO)C(=O)N1CCC[C@H]1C(=O)N[C@@H](CCC(=O)O)C(=O)N[C@@H](CCCNC(=N)N)C(N)=O)[C@@H](C)O", "target": "WD repeat-containing protein 5 (WDR5, Homo sapiens, UniProt P61964)", "test": "binding, ITC", "setting": "pH 7", "endpoint": "Kd", "result": "14.6 µM"}
{"SMILES": "COc1ccccc1-c1cc(C(=O)NC2(C(=O)O)CCCCC2)nn1-c1ccc(F)cc1", "target": "Ntsr1", "test": "calcium signal, antagonist, fluorescence", "endpoint": "Kb", "result": "> 10 µM"}
{"SMILES": "CC(C)(C)[C@H](NC(=O)[C@H](CCCNC(=N)N)NC(=O)Cc1ccc(CNC(=N)N)cc1)C(=O)N[C@@H](CCONC(=N)N)C(=O)NCc1ccc(C(=N)N)cc1", "target": "F10 trypsin-like site", "test": "enzyme activity, inhibitor", "setting": "pH 8", "endpoint": "Ki", "result": "15 µM"}
{"SMILES": "O=C(N[C@H]1COC(=O)[C@@H](NC(=O)c2cccc(O)c2[O-])COC(=O)[C@@H](NC(=O)c2cccc(O)c2[O-])COC1=O)c1cccc(O)c1[O-].[Fe+3]", "target": "Neutrophil gelatinase-associated lipocalin (LCN2, Homo sapiens, UniProt P80188, C107S)", "test": "binding, fluorescence", "setting": "pH 7.4", "endpoint": "Kd", "result": "0.00041 µM"}
{"SMILES": "CC#CCOc1ccc(S(=O)(=O)CC2CS2)cc1 (racemic)", "target": "MMP2", "test": "enzyme activity, inhibitor, fluorescence", "endpoint": "IC50", "result": "26 µM"}
{"SMILES": "c1ccc2c(c1)ccc1ccc3ccccc3c12", "target": "Cytochrome P450 1B1 (CYP1B1, Homo sapiens, UniProt Q16678)", "test": "binding, absorbance", "setting": "pH 7.4", "endpoint": "Kd", "result": "2.5 µM"}
{"SMILES": "CC[C@H](C)[C@H](NC(=O)[C@H](CCCCNC(C)=O)NC(=O)[C@H](CO)NC(=O)[C@H](CC(=O)O)NC(=O)[C@H](CCCCN)NC(=O)[C@H](CCCCN)NC(=O)CNC(=O)[C@H](Cc1c[nH]cn1)NC(=O)[C@@H](N)CCC(N)=O)C(=O)N[C@H](C(=O)N[C@@H](CC(=O)O)C(=O)N[C@@H](Cc1c[nH]cn1)C(=O)N[C@@H](Cc1ccccc1)C(=O)N[C@@H](CCSC)C(=O)N[C@@H](CCCNC(=N)N)C(=O)N[C@@H](CC(C)C)C(=O)N1CCC[C@H]1C(=O)N[C@@H](CCCCN)C(=O)N[C@@H](C)C(=O)O)[C@@H](C)O", "target": "PCNA", "test": "binding, ITC", "setting": "pH 7.4", "endpoint": "Kd", "result": "6.14 µM"}
{"SMILES": "CC(C)(C)[C@H](NC(=O)[C@H](CCCNC(=N)N)NC(=O)Cc1ccc(CN)cc1)C(=O)N[C@@H](CCONC(=N)N)C(=O)NCc1ccc(C(=N)N)cc1", "target": "F10 trypsin-like site", "test": "enzyme activity, inhibitor", "setting": "pH 8", "endpoint": "Ki", "result": "28 µM"}
{"SMILES": "CCCCNNC(=O)c1ccc(Br)cc1", "target": "Histone deacetylase 7 (HDAC7, Homo sapiens, UniProt Q8WUI4)", "test": "enzyme activity, inhibitor, fluorescence", "endpoint": "IC50", "result": "> 100 µM"}
{"SMILES": "CN1[C@@H]2C[C@@H](OC(=O)[C@H](CO)c3ccccc3)C[C@H]1[C@@H]1O[C@@H]12", "target": "Ileal sodium/bile acid cotransporter (SLC10A2, Homo sapiens, UniProt Q12908)", "test": "transporter uptake, inhibitor", "endpoint": "Ki", "result": "6450 µM"}
{"SMILES": "CC[C@H](C)[C@H](NC(=O)[C@H](CCCCN)NC(=O)[C@H](CO)NC(=O)[C@H](CC(=O)O)NC(=O)[C@H](CCCCN)NC(=O)[C@H](CCCCN)NC(=O)CNC(=O)[C@H](Cc1c[nH]cn1)NC(=O)[C@@H](N)CCC(N)=O)C(=O)N[C@H](C(=O)N[C@@H](CC(=O)O)C(=O)N[C@@H](Cc1c[nH]cn1)C(=O)N[C@@H](Cc1ccccc1)C(=O)N[C@@H](C)C(=O)N[C@@H](CCCNC(=N)N)C(=O)N[C@@H](CC(C)C)C(=O)N1CCC[C@H]1C(=O)N[C@@H](CCCCN)C(=O)N[C@@H](C)C(=O)O)[C@@H](C)O", "target": "PCNA", "test": "binding, ITC", "setting": "pH 7.4", "endpoint": "Kd", "result": "1.65 µM"}
{"SMILES": "NCC(O)c1ccc(O)cc1 (stereo not shown)", "target": "ADRB2", "test": "ligand displacement, radioligand", "setting": "cell membranes", "endpoint": "IC50", "result": "73.7 µM"}
{"SMILES": "O=C1C2(Cl)C3(Cl)C4(Cl)C(Cl)(Cl)C5(Cl)C3(Cl)C1(Cl)C5(Cl)C24Cl (stereo not shown)", "target": "Histone-lysine N-methyltransferase SETD7 (SETD7, Homo sapiens, UniProt Q8WTS6)", "test": "enzyme activity, inhibitor", "endpoint": "IC50", "result": "> 333 µM"}
{"SMILES": "FC(F)(F)c1ccc2c(c1)[C@@H]1CNC[C@H]2C1", "target": "Neuronal acetylcholine receptor subunit alpha-7 (CHRNA7, Homo sapiens, UniProt P36544)", "test": "cell-free assay", "endpoint": "Ki", "result": "> 0.3 µM"}
{"SMILES": "CC(C)C[C@H](NC(=O)[C@H](CCC(N)=O)NC(=O)[C@H](CC(C)C)NC(=O)[C@H](CO)NC(=O)[C@H](CO)NC(=O)[C@@H]1CCCN1C(=O)[C@H](Cc1c[nH]c2ccccc12)NC(=O)[C@H](CCC(N)=O)NC(=O)[C@H](Cc1c[nH]c2ccccc12)NC(=O)[C@H](Cc1c[nH]c2ccccc12)NC(=O)[C@@H](N)Cc1c[nH]cn1)C(=O)N[C@@H](CCCNC(=N)N)C(=O)NCC(=O)NCC(=O)NCC(=O)N[C@@H](CO)C(=O)O", "target": "MMP2", "test": "enzyme activity, inhibitor, fluorescence", "endpoint": "IC50", "result": "0.078 µM"}
{"SMILES": "CC[C@H](C)[C@H](NC(=O)[C@H](CCCCN)NC(=O)[C@H](CO)NC(=O)[C@H](CC(=O)O)NC(=O)[C@H](CCCCN)NC(=O)[C@H](CCCCN)NC(=O)CNC(=O)[C@H](Cc1c[nH]cn1)NC(=O)[C@@H](N)CCC(N)=O)C(=O)N[C@@H](C)C(=O)N[C@@H](CC(=O)O)C(=O)N[C@@H](Cc1c[nH]cn1)C(=O)N[C@@H](Cc1ccccc1)C(=O)N[C@@H](CCSC)C(=O)N[C@@H](CCCNC(=N)N)C(=O)N[C@@H](CC(C)C)C(=O)N1CCC[C@H]1C(=O)N[C@@H](CCCCN)C(=O)N[C@@H](C)C(=O)O", "target": "PCNA", "test": "binding, ITC", "setting": "pH 7.4", "endpoint": "Kd", "result": "55.5 µM"}
{"SMILES": "CCc1c(C(=O)N[C@H](C(=O)O)C2CCCCC2)nn(-c2ccnc3cc(Cl)ccc23)c1-c1c(OC)cccc1OC", "target": "Ntsr1", "test": "calcium signal, antagonist, fluorescence", "endpoint": "Kb", "result": "> 10 µM"}
{"SMILES": "CC(C)(C)[C@H](NC(=O)[C@H](CCONC(=N)N)NC(=O)Cc1ccc(CN)cc1)C(=O)N[C@@H](CCONC(=N)N)C(=O)NCc1ccc(C(=N)N)cc1", "target": "F10 trypsin-like site", "test": "enzyme activity, inhibitor", "setting": "pH 8", "endpoint": "Ki", "result": "47 µM"}
{"SMILES": "CC[C@H](C)[C@H](NC(=O)[C@H](CCCNC(=N)N)NC(=O)[C@H](CO)NC(=O)[C@H](CC(=O)O)NC(=O)[C@H](CCCCN)NC(=O)[C@H](CCCCN)NC(=O)CNC(=O)[C@H](Cc1c[nH]cn1)NC(=O)[C@@H](N)CCC(N)=O)C(=O)N[C@H](C(=O)N[C@@H](CC(=O)O)C(=O)N[C@@H](Cc1c[nH]cn1)C(=O)N[C@@H](Cc1ccccc1)C(=O)N[C@@H](CCSC)C(=O)N[C@@H](CCCNC(=N)N)C(=O)N[C@@H](CC(C)C)C(=O)N1CCC[C@H]1C(=O)N[C@@H](CCCCN)C(=O)N[C@@H](C)C(=O)O)[C@@H](C)O", "target": "PCNA", "test": "binding, ITC", "setting": "pH 7.4", "endpoint": "Kd", "result": "6.67 µM"}
{"SMILES": "NCC(O)c1ccc(O)c(O)c1F (stereo not shown)", "target": "ADRB2", "test": "ligand displacement, radioligand", "setting": "cell membranes", "endpoint": "Ki", "result": "16 µM"}
